Bioassay records: PubChem, The Scripps Research Institute Molecular Screening Center
MC4R antag cAMP – blocks human MC4R cAMP signaling | P32245 | MC4R-expressing cells, MTII-stimulated cAMP, LANCE TR-FRET | inhibition, % at 6.5 µM | 0.48% of 360,000 active;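 active means inhibition above its plate's cutoff, the mean of tested wells on that plate plus 3 SD, cut at about 29% in these data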
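System: U2OS cells stably expressing human melanocortin 4 receptor (MC4R). Reagent: Melanotan II challenge after compound preincubation. Doses: 6.5 µM. Times: 30-min compound, 1-h challenge, 1-h detection, room temperature. Measured by: TR-FRET with Eu-cAMP and labeled anti-cAMP, 671 nm. Replicates: singlicate.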
MC4R barr agon – activates human MC4R beta-arrestin recruitment | P32245 | U2OS MC4R beta-arrestin complementation, luminescence; percent of melanotan II response, DMSO zero | activation, % at 8.9 µM | 0.98% of 360,000 active | AID 540308;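 active means activation above a per-plate cutoff, the mean activation of sample wells on that plate plus 3 SD, cut at about 8% in these data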
TLR9-MyD88 block – inhibitors of human TLR9-MyD88 binding | Q9NR96+Q99836 | CHO BLA complementation TLR9-MyD88, CCF4 FRET ratio | inhibition, % at 4.98 µM | 0.21% of 340,000 active | AID 504734;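 active means inhibition above the mean over all tested compounds plus 3 SD, cut at about 21% in these data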
TLR4-MyD88 BLA – TLR4-MyD88 interaction inhibition in cells | O00206+Q99836 | HeLa CL3-4 TLR4/MyD88 BLA complementation, FRET ratio | 0.18% of 200,000 active | AID 861 | inhibition, % at 8.4 µM; in the data active means inhibition above about 25%
NOD2-RIPK2 inh – blocks binding of human NOD2 to RIPK2. O43353. CHO BLA complementation NOD2-RIPK2, CCF4 ratio. inhibition, % at 4.98 µM. 0.38% of 360,000 active; in the data active means inhibition above about 21%
Target sequence (O43353 whole entry, looked up): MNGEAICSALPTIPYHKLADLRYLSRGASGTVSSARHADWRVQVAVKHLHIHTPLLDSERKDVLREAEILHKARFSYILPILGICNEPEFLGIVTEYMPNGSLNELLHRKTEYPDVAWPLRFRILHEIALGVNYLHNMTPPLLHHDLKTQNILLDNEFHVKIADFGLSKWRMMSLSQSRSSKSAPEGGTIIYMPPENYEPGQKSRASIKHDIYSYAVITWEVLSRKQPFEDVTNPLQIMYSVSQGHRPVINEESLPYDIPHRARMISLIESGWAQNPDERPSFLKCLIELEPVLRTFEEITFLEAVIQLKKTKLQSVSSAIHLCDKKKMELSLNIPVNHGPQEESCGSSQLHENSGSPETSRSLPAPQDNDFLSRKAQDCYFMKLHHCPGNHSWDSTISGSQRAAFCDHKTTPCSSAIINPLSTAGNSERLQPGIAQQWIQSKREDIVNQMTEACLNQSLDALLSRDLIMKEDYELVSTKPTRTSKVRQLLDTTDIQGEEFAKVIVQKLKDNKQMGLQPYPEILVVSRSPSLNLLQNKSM
NOD2-RIPK2 conf – confirmation of human NOD2-RIPK2 interaction inhibitors. CHO cells, NOD2-RIPK2 BLA complementation, CCF4 FRET. 70% of 1,200 active. shares compounds with NOD2-RIPK2 inh. inhibition, % at 4.98 µM. AID 624370;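 active means mean inhibition across replicates above a set limit taken from the earlier primary screen, cut at about 21% in these data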
BLA counter – hits BLA reporter in NOD2-RIPK2 inhibitor counterscreen; inhibition, % at 4.98 µM; CHO BLA reporter, CCF4 FRET ratio; 57% of 1,200 active; shares compounds with NOD2-RIPK2 inh;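 active means mean inhibition above the low-control mean inhibition plus three low-control SD, cut at about 11% in these data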
Hits are given with their value; . = inactive; / = not tested or not shown. Shown are actives, neighbours in structure and some others; about 1.8% of the full set was active somewhere.

SMILES	MC4R antag cAMP	MC4R barr agon	TLR9-MyD88 block	TLR4-MyD88 BLA	NOD2-RIPK2 inh	NOD2-RIPK2 conf	BLA counter
COc1ccccc1-c1cc(C(=O)Nc2cccnc2Cl)no1	.	.	.	/	.	/	/
Nc1nc2c(ncn2[C@@H]2O[C@H](CNC(=O)[C@H](N)Cc3cncn3COCc3ccccc3)[C@@H](O)[C@H]2O)c(=O)[nH]1	/	/	/	/	.	/	/
COc1cc(-c2cnc3c(NC=O)cc(-c4ccccc4)cn23)cc(OC)c1OC	.	.	/	/	.	/	/
O=C(NCc1cccc(C(F)(F)F)c1)c1ccc2nc([C@H]3C[C@H](O)[C@@H](CO)O3)[nH]c2c1	.	.	/	/	.	/	/
COc1ccccc1-c1ccc(/C=C2\C=CC(=O)O2)o1	.	.	/	/	48.3	45.2	49.2
COc1ccc(CNC(=O)COc2cc(=O)n(C)c3ccccc23)cc1	.	.	.	.	24.6	.	.
CCN(CC)c1ccc(C(=O)OCc2c(C)noc2C)cc1	.	.	.	.	.	/	/
Cc1cc(N2CCOCC2)ccc1/C=C\[N+](=O)[O-]	.	.	.	.	51.3	55.3	.
COCCN(C(=O)COC(=O)CCC1CCCCC1)c1c(N)n(Cc2ccccc2)c(=O)[nH]c1=O	.	.	.	/	27.6	.	.
CC(C)Oc1ccc(C(=O)Nc2ccc(N3CCCC3)cc2)cc1	.	.	.	.	.	/	/
O=C1OCCN1C(=O)[C@H]1[C@H](c2ccccc2)C(c2cccc(Cl)c2)=NN1c1ccc(Br)cc1	.	.	.	/	30.7	.	46.9
Cc1ccc(S(=O)(=O)N2C(=O)C(C)SC2=Nc2ccccc2)cc1 (centres undefined)	.	.	.	.	41.0	.	.
O=C1/C(=C/c2ccc(Br)cc2)Oc2cc(O)ccc21	.	.	.	/	25.1	37.0	41.6
COc1ccc(NC(=O)CSc2nc3c(sc4ccccc43)c(=O)n2CCCN2CCCC2)cc1	.	.	.	/	.	/	/
O=[N+]([O-])c1ccc(Sc2nc3ccccc3o2)c([N+](=O)[O-])c1	.	.	.	.	30.3	59.5	.
COc1ccc(CNC(=O)c2cncc(Br)c2)cc1	.	.	.	/	.	/	/
CCc1nnc(NC(=O)C(CC)c2ccccc2)s1 (centres undefined)	.	.	.	.	.	/	/
OC(c1ccccc1)c1nc(-c2cccs2)cs1 (centres undefined)	.	.	/	/	.	/	/
O=S(=O)(NCc1ccccn1)c1cc(Cl)ccc1Cl	.	.	.	/	.	/	/
Cc1ccc(NN2C(=O)C=C(c3ccccc3)C2=O)cc1	.	.	/	.	84.0	85.8	.
N#Cc1cccnc1N1CCN(C(C(=O)NC2CCCC2)c2ccco2)CC1 (centres undefined)	/	/	/	/	.	/	/
O=C(Nc1ccc2c(c1)CCC2)Nc1ccccc1F	.	.	.	/	.	/	/
CCOC(=O)C1=C(C)Nc2sc(C(=O)c3ccc(C)cc3)c(N)c2C1c1ccc(C(=O)OC)cc1 (centres undefined)	.	.	.	.	41.5	.	17.0
Cc1ccccc1CS(=O)(=O)c1nnc([C@H](Cc2ccccc2)NC(=O)OC(C)(C)C)o1	.	.	.	.	57.1	50.3	.
COc1ccc(CNC(=O)CCCOc2cc(=O)n(C)c3ccccc23)cc1	.	.	.	.	.	/	/
SMILES	MC4R antag cAMP	MC4R barr agon	TLR9-MyD88 block	TLR4-MyD88 BLA	NOD2-RIPK2 inh	NOD2-RIPK2 conf	BLA counter
COc1ccc(COc2cc(-c3cccc(OC)c3)nc3ccc(N)cc23)cc1	.	.	.	.	30.9	.	14.8
COc1ccc(CCNC(=O)C/C(C)=N/NC(=O)c2ccc([N+](=O)[O-])cc2Cl)cc1OC	.	.	.	/	45.9	.	.
Cc1ccc(C2C(C#N)=C(N)Oc3cc(N)ccc32)cc1 (centres undefined)	.	.	.	/	.	/	/
c1ccc(-c2sc3ccccc3c2-c2ccc(OCCN3CCCCC3)cc2)cc1	.	.	.	/	.	/	/
COc1ccc([N+](=O)[O-])cc1NC(=O)C(C)NNC(=O)c1cccc([N+](=O)[O-])c1 (centres undefined)	.	.	.	/	.	/	/
COc1cccc(C(=O)Nc2cc(-c3cn4cccnc4n3)ccc2C)c1	.	.	.	.	.	/	/
C[C@@H]1[C@@H](Sc2ccccc2)CC(=O)O[C@@H]1c1ccc(-c2ccccc2)cc1	.	.	.	/	.	/	/
O=C1c2cccc3c([N+](=O)[O-])ccc(c23)C(=O)N1O	.	.	.	/	20.9	.	12.5
CSc1ccccc1NC(=O)Cn1c([N+](=O)[O-])cnc1C	.	.	.	/	.	/	/
FC(F)(F)c1cnc2c(c1)Nc1ccccc1S2	.	.	.	.	21.7	.	.
C=C1C(=O)[C@]23C[C@H]1CCC2[C@]1(C)CCC[C@@](C)(C(=O)O)C1C[C@@H]3O (some centres undefined)	/	/	/	/	22.2	32.7	.
Cc1nsc2nc3c(F)c(F)c(F)c(F)c3cc12	.	.	.	/	.	/	/
CCC(=O)OCOc1ccc(/C=C2/CCC(CN(C)C)C2=O)cc1 (centres undefined)	.	.	.	/	32.7	34.6	.
CN(C)c1ccc(C=c2c3ccccc3n3c2cc(-c2ccc(Cl)cc2)[n+]3C)cc1	.	.	.	/	24.6	23.3	22.7
O=C(COc1ccc(S(=O)(=O)N2CCOCC2)cc1Cl)NCC1CCCO1 (centres undefined)	.	.	.	/	45.8	.	.
CCN1C/C(=C/c2ccc(N3CCOCC3)cc2)C(=O)/C(=C/c2ccc(N3CCOCC3)cc2)C1	.	.	.	.	22.8	38.7	34.1
CCCC(=O)N(C1CC(C)C(C#N)(C#N)C1(C#N)C#N)N(C)C (centres undefined)	.	.	.	/	57.3	91.6	13.6
CCOC(=O)C[n+]1ccc2c([nH]c3ccccc32)c1C	.	.	.	/	38.3	.	.
Fc1ccc(OCc2nc3ccccc3s2)cc1	.	.	.	.	.	/	/
CCOc1ccccc1C(=O)NCC(=O)NCC(C)(C)N1CCOCC1	.	.	.	/	28.9	.	.
Cc1ccnc(NC(=O)CCC(=O)N(CC(=O)NCc2ccccc2)c2ccc3c(c2)OCO3)c1	.	.	.	.	32.2	.	.
CC(C)(C)c1ccc(/C=C2\Oc3cc(O)ccc3C2=O)cc1	.	.	.	/	23.9	26.8	44.9
CC(=O)NS(=O)(=O)c1ccc(NC(=S)NC(=O)C2CCC2)cc1	.	.	.	/	.	/	/
O=S(=O)(NCC1CCCO1)c1cc(Cl)ccc1Br (centres undefined)	.	.	.	.	.	/	/
Cc1ccc2nc(SCC(=O)Nc3cc(C(F)(F)F)ccc3N3CCOCC3)[nH]c2c1	.	.	.	.	33.8	.	.
